NPY-Y2 antag – blocks the human neuropeptide Y Y2 receptor. P49146. NPY-Y2 expressing cells, antagonist mode. inhibition, % at 2.7 µM. hit rate 0.99% among 140,000;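 further: 0% = vehicle with agonist challenge and 100% = reference antagonist with challenge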
Wee1 degr inh – blocks degradation of human Wee1 kinase | reporter increase, % at 5 µM | P30291 | HeLa Luc-Wee1K328M stability, luciferase luminescence; 100% = proteasome inhibitor MG132 effect | hit rate 1.2% among 220,000 | AID 1321;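 active means activation above the mean of all tested compounds plus 3 SD, set per screening run, cut at about 8.8% in these data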;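 further: cells exposed to compound for 20 h before luminescence read; 0% = DMSO alone and 100% = MG132 at 30 µM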
NPY-Y2 PAM-ag – potentiators or agonists of human neuropeptide Y receptor Y2. hit rate 0.45% among 220,000. activation, % at 3.6 µM. cells expressing NPY-Y2, potentiator/agonist read-out; in the data active means activation above about 27%;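 further: cells stimulated with NPY near EC25 plus isoproterenol at EC100; 0% = vehicle plus submaximal agonist and 100% = vehicle plus saturating agonist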
Hsp70 activator – switches on Hsp70 transcription | HeLa Hsp70 promoter luciferase reporter, luminescence; scaled: vehicle 0, proteasome-inhibitor control 100% | activation, % at 10 µM | hit rate 0.04% among 200,000 | AID 1203;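 active means activation above the mean across all tested compounds plus 3 SD, cutoff set per campaign, cut at about 5.5% in these data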;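 further: 100% = MG132 at 30 µM as the positive control and 0% = DMSO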
NPY-Y1 antag – antagonists of human neuropeptide Y receptor Y1; inhibition, % at 3.6 µM; P25929; HEK293-CNG Y1 cells, membrane potential fluorescence; NPY at EC95, then isoproterenol; AID 1040; hit rate 1% among 200,000;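 active means inhibition above the campaign mean inhibition of all tested compounds plus 3 SD, cut at about 20% in these data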;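 further: 0% = DMSO wells given NPY plus isoproterenol and 100% = isoproterenol alone without NPY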
Target sequence (P25929 whole entry, looked up): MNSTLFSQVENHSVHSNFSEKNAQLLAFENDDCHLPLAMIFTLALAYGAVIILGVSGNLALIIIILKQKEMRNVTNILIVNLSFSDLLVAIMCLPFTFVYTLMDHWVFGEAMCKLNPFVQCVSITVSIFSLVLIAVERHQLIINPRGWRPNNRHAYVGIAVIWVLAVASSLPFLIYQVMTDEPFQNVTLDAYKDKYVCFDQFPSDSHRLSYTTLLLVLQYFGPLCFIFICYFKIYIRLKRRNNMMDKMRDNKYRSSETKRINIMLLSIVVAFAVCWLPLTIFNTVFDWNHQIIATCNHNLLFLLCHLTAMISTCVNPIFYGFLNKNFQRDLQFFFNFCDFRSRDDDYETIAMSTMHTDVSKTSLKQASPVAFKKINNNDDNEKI
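material = HEK293 cells with Y1 receptor plus CNG channel | also added = NPY 25 nM then isoproterenol 1 µM plus Ro 20-1724 25 µM | schedule = dye 3 h, compound 60 min room temperature, stimulation 45 min | measured by = membrane potential fluorescence | benchmarks = high control isoproterenol alone, low control NPY with isoproterenol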
NPY-Y1 PAM-ag – human NPY-Y1 potentiation or agonism, primary screen | hit rate 0.37% among 220,000 | AID 1304 | NPY-Y1 expressing cells, potentiator/agonist activation | P25929 | activation, % at 3.6 µM; in the data active means activation above about 33%, passing the limit was not always enough;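 further: cells stimulated with NPY at EC10 then isoproterenol at EC100; 0% = low agonist plus stimulus and 100% = saturating agonist plus stimulus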
NPY1 antag conf – confirmation of human neuropeptide Y receptor Y1 antagonists. hit rate 21% among 1,200. inhibition, % at 3.6 µM. HEK293-CNG NPY-Y1, membrane potential fluorescence, cAMP; NPY challenge against isoproterenol-raised cAMP. shares compounds with NPY-Y1 antag; in the data active means inhibition above about 20%;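 further: 0% = vehicle with agonist plus stimulus and 100% = stimulus alone without agonist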
NPY2 antag ctr – human NPY-Y2 antagonism in NPY-Y1 counter-screen | shares compounds with NPY-Y1 antag | HEK293 NPY-Y2 CNG membrane potential fluorescence; cells given NPY, then isoproterenol | inhibition, % at 3.6 µM | hit rate 28% among 1,200 | AID 1255;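 further: 0% = DMSO with agonist challenge and 100% = reference antagonist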
* = called active by the depositor; . = no result given. This is a sample that favours compounds with a hit; in the whole collection about 3% have one here. Unless noted, no stated cut-off is given here; in the data, active means inhibition above about 17%; inactive means the rest.

SMILES	NPY-Y2 antag	Wee1 degr inh	NPY-Y2 PAM-ag	Hsp70 activator	NPY-Y1 antag	NPY-Y1 PAM-ag	NPY1 antag conf	NPY2 antag ctr
COc1ccc(NC(=O)CSc2ccccc2)cc1S(=O)(=O)N1CCCCC1	2	5	0	0	0	-13	.	.
C=CCNCC(=O)N1N=C(c2ccc3ccccc3c2)CC1c1ccc(OC)cc1 (stereo not given)	.	0	-35	0	32*	-37	32*	50*
Cc1ccc(N(CN2C(=O)c3ccccc3C2=O)C(=O)c2ccc([N+](=O)[O-])cc2[N+](=O)[O-])cc1	-1	-1	-1	0	7	-17	.	.
CC(CCc1ccccc1)NC(=O)COc1ccc(S(=O)(=O)N2CCOCC2)cc1[N+](=O)[O-] (stereo not given)	-1	3	6	-1	-1	12	.	.
Cc1ccc(N=Cc2c(O)n(-c3cc(Cl)ccc3N3CCOCC3)c(=O)c3ccccc23)cc1C	6	-1	-34	0	22*	-80	15	27*
CCCCC(O)(CCCC)C(=O)NN(C(=O)OC)c1ccccc1	8	2	6	0	26*	-6	25*	11
FC(F)(F)c1nnc2n1N=C(c1cccs1)CS2	.	-5	12	0	3	-7	.	.
COc1cccc(CC(NC(C)=O)C(=O)NC2CCN(S(=O)(=O)c3ccc(C)cc3)CC2)c1OC (stereo not given)	.	5	1	0	3	17	.	.
Cc1nnc(NC(=O)c2cc3n(n2)C(C(F)(F)F)CC(C2CC2)N3)s1 (stereo not given)	-3	1	0	0	1	11	.	.
NS(=O)(=O)c1ccc(O)c(N2C(=O)c3cccc4c(C(=O)O)ccc(c34)C2=O)c1	.	-3	1	0	3	-7	.	.
COCCNc1nc(SCc2ccccc2)nc2sc3c(c12)CCC3	0	-1	-19	0	26*	-21	21*	22*
Cc1ccccc1NC(=O)c1sc2nc3c(c(-c4ccco4)c2c1N)CCCC3	2	3	-1	0	24*	-8	2	4
C=CCSc1nnc(-c2cc3c(s2)-c2ccccc2CC3)o1	7	-1	-28	0	21*	-38	9	5
COc1cccc(C2=NOC(C(=O)NCc3ccc(F)cc3)C2)c1 (stereo not given)	13	1	-47	0	23*	-55	15	24*
CC(=O)Nc1ccc(N2C(=O)c3ccc(C(=O)Nc4nnc(SCc5ccc(F)cc5)s4)cc3C2=O)cc1	.	0	-20	0	3	-8	.	.
CC(C)Cn1cc(C(=O)NCc2cccs2)c2c3ccccc3n(C)c2c1=O	16	-1	2	0	21*	-2	4	5
C=C(C)CNC(=S)N=Nc1c(O)[nH]c2ccc([N+](=O)[O-])cc12	.	0	12	0	-5	16	.	.
O=S(=O)(N/N=C/c1ccc2c(c1)OCCO2)c1ccc(Cl)cc1	13	-1	-20	0	3	1	.	.
CCOC(=O)c1ccccc1NC(=O)c1ccccc1SC	3	0	-18	0	24*	-46	7	4
Cc1ccc(C)c(N(C(=O)Cc2cccs2)C(C(=O)NC2CCCC2)c2ccc(C)o2)c1 (stereo not given)	2	0	-3	0	4	13	.	.
CN1CCN(c2ccc(CNS(=O)(=O)Cc3cccc(C(F)(F)F)c3)cc2)CC1	.	-2	31	.	.	21	.	.
Cn1c(CO)cnc1SCc1ccc(Cl)cc1	-1	1	-13	0	-7	-5	.	.
N#Cc1ccccc1NC(=O)COC(=O)COc1ccccc1[N+](=O)[O-]	.	1	-7	0	-2	-11	.	.
Clc1ccc(CN(CC2CCCO2)C(c2cccs2)c2nnnn2C2CCCC2)cc1 (stereo not given)	11	0	-2	0	40*	-16	13	16
Cc1cc(/C=C2/SC(=S)N(c3cccc(C(F)(F)F)c3)C2=O)c(C)n1-c1cccnc1	13	1	7	0	48*	-78	35*	24*
SMILES	NPY-Y2 antag	Wee1 degr inh	NPY-Y2 PAM-ag	Hsp70 activator	NPY-Y1 antag	NPY-Y1 PAM-ag	NPY1 antag conf	NPY2 antag ctr
Cc1cc(SCC(=O)c2cccs2)nc2c(C)cccc12	12	2	-24	0	22*	-19	4	8
O=C(N/N=C/c1ccc(Cl)cc1Cl)c1cccc(F)c1	5	1	-19	1	0	-18	.	.
CCCn1c(SCc2ccc(Cl)cc2)nc2c1c(=O)[nH]c(=O)n2C	12	2	-8	0	24*	-33	22*	40*
Cn1c(=O)[nH]c(=O)c2c1nc(Br)n2CC(O)COc1ccc(Cl)cc1 (stereo not given)	.	1	10	0	3	3	.	.
CC1CCN(c2nnc(-c3ccccc3)c3ccccc23)CC1	.	1	-2	0	14	-6	.	.
O=C(c1ccc2c(c1)OCO2)C1CCCN(C2CCN(CCc3ccccc3)CC2)C1 (stereo not given)	.	1	-30	0	22*	-29	18	23*
C#CCn1c(S(=O)(=O)Cc2ccc(OC)cc2)nc(-c2ccccc2)c1-c1ccccc1	12	-1	-27	0	20*	-4	8	4
Cc1ccc(-n2nc(C)c(/C=N/n3c(C)n[nH]c3=S)c2Cl)cc1	.	0	-10	0	12	-19	.	.
Cc1ccc(SCCC(=O)OCC(=O)Nc2ccc(S(N)(=O)=O)cc2)cc1	.	1	-16	.	.	-43	.	.
COc1ccc(Cl)cc1NC(=O)CNc1ccccc1CN(C)C1CCCCC1	.	-2	-8	0	29*	-17	26*	20*
Cc1nn(-c2ccccc2)c(Oc2ccc(F)cc2)c1/C=N/n1cnnc1	4	5	4	0	20*	0	5	1
Cc1ccc(C(C)C)c(OCCCN(C)Cc2ccccc2)c1	12	1	-11	0	32*	-28	12	18*
CCCCOC(=O)c1cc(=O)[nH]c2ccc(C)cc12	.	1	3	0	22*	-5	10	8
O=C(c1ccco1)N1CCN(S(=O)(=O)c2ccc(S(=O)(=O)NC3CCCCC3)cc2)CC1	16	0	-3	0	18	-14	.	.
C=CCn1c(SCC(=O)c2c(N)n(C)c(=O)n(C)c2=O)nnc1-c1ccccc1F	.	5	3	0	4	-18	.	.
O=S(=O)(c1ccc2c(c1)OCCO2)N(Cc1ccc(F)cc1)Cc1nnc(-c2cccs2)o1	14	2	-16	0	45*	-5	14	8

Screens from PubChem.
